Columns and labels:
[1] = target: Glutamate NMDA receptor; assay: Inhibition of [3H]MK-801 binding to NMDA receptor of rat cerebral cortical synaptic membrane
[2] = system: Mus musculus; assay: Percentage protection against NMDA-induced lethality in mice by the compound at 20 mg/Kg administered ip 60 mins before iv administration of NMDA in the lethal dose of 90 mg/Kg.; format: functional
How it was run: (§1)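 Male ddY mice (20-28 g), groups of 10, given test compound in saline by intraperitoneal injection. 60 min later they were challenged with a lethal intravenous dose of NMDA (90 mg/kg) in saline. The read-out is protection from NMDA-induced death.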

[3] = system: Mus musculus; assay: Percentage protection against NMDA-induced lethality in mice by the compound at 40 mg/Kg administered ip 60 mins before iv administration of NMDA in the lethal dose of 90 mg/Kg.; format: functional; how it was run: as §1

NC[C@@H]1C[C@@]1(C(=O)O)c1ccccc1
IC50 [1]: > 100 µM

CCN(CC)C(=O)[C@@]1(c2ccccc2)C[C@H]1CN(C)C
Protection [2]: 10% | IC50 [1]: 88 µM | Protection [3]: 40%

CCN(CC)C(=O)[C@@]1(c2ccccc2)C[C@H]1CO
IC50 [1]: > 100 µM

CCN(CC)C(=O)[C@@]1(c2ccccc2)C[C@H]1CCN
Protection [2]: 30% | IC50 [1]: 10 µM | Protection [3]: 20%

CCN(CC)C(=O)[C@@]1(c2ccccc2)C[C@H]1CNC
Protection [2]: 20% | IC50 [1]: 13 µM | Protection [3]: 30%

CCOC(=O)[C@@]1(c2ccccc2)C[C@H]1CN
IC50 [1]: > 100 µM

CCN(CC)C(=O)[C@@]1(c2ccccc2)C[C@H]1Cn1ccnc1C
IC50 [1]: > 100 µM

CCN(CC)C(=O)[C@@]1(c2ccccc2)C[C@H]1CN=[N+]=[N-]
IC50 [1]: > 100 µM

CCN(CC)C(=O)[C@@]1(c2ccccc2)C[C@H]1C=O
IC50 [1]: > 100 µM

CCN(CC)C(=O)[C@@]1(c2ccccc2)C[C@H]1CN [LEVOMILNACIPRAN]
Protection [2]: 60% | IC50 [1]: 6.3 µM | Protection [3]: 100%
